Values joined by “and” are separate entries in the source; they are usually repeats but may differ in a detail not shown here. Identical values can stand only once.
Experiments:
[1] = target: T1, Potassium voltage-gated channel subfamily A member 5 (Homo sapiens, UniProt P22460); test: Inhibition of human voltage-gated potassium channel subunit Kv1.5 expressed in Xenopus oocytes; assay type: cell-based, Oocyte
Outline: (§1)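 Compounds came from a 10 mM DMSO stock diluted into ND96. Read-out was percent inhibition of the compound-free control current. For IC50, 3–4 concentrations were each tested at least twice and fitted with a variable-slope Hill equation.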

[2] = target: Potassium voltage-gated channel subfamily A member 3 (Homo sapiens, UniProt P22001); test: Inhibition of human voltage-gated potassium channel subunit Kv1.3 expressed in Xenopus oocytes; assay type: cell-based, Oocyte
Chain of Potassium voltage-gated channel subfamily A member 3 (P22001 whole entry): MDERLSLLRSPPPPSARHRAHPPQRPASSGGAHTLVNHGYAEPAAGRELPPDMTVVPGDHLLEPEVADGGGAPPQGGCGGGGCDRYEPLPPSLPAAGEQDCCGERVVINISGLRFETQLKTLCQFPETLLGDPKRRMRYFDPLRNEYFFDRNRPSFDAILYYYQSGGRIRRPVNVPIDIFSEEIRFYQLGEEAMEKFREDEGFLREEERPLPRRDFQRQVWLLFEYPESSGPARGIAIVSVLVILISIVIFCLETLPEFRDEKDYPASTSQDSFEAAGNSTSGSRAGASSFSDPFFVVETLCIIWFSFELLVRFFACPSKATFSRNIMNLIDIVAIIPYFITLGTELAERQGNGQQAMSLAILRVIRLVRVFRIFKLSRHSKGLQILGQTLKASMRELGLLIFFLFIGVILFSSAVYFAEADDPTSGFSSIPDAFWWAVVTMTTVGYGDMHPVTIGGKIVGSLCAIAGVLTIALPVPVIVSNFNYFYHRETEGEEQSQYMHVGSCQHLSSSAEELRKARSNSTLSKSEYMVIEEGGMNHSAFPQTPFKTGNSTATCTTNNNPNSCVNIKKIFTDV
Outline: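 Kv1.3 was expressed in Xenopus oocytes and recorded by two-microelectrode voltage clamp, handled like the Kv1.5 assay. Compounds were diluted from a 10 mM DMSO stock into ND96 superfusate. Percent inhibition of the control current at 3–4 concentrations was fitted with a variable-slope dose–response equation to give IC50.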

[3] = target: hERG (KCNH2) (Homo sapiens, UniProt Q12809); test: Inhibition of human Potassium channel HERG expressed in Xenopus oocytes at 10 uM; assay type: cell-based, Oocyte; settings: Xenopus oocytes expressing human hERG
Chain of hERG (KCNH2) (Q12809 whole entry): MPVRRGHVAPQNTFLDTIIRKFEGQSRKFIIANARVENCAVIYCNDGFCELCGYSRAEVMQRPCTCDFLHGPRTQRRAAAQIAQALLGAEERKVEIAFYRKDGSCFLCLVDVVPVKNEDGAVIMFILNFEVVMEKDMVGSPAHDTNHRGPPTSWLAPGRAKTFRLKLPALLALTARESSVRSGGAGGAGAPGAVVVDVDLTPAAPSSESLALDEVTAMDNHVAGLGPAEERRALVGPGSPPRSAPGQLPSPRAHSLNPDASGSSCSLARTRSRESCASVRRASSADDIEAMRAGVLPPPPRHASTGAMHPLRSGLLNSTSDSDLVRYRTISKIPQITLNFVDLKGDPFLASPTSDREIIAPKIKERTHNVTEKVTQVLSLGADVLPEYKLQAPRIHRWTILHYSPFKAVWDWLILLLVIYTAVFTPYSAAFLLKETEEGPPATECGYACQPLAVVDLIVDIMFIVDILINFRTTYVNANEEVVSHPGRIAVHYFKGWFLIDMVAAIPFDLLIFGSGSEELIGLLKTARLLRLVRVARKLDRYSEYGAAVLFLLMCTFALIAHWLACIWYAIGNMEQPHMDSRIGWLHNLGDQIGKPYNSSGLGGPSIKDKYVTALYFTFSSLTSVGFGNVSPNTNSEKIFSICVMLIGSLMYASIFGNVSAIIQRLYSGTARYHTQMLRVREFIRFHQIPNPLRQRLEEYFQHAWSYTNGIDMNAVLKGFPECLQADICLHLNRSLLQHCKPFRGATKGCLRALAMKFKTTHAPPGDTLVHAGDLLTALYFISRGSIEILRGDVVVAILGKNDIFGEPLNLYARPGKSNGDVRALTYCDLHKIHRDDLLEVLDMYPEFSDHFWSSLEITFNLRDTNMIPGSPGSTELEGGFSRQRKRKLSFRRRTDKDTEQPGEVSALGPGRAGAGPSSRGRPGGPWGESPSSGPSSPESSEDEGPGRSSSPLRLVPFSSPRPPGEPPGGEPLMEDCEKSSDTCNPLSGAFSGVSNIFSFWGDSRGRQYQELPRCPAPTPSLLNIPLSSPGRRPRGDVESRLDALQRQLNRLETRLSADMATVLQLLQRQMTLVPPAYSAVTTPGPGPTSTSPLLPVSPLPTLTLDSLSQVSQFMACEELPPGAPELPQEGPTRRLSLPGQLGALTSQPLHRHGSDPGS

[4] = target: T1, Potassium voltage-gated channel subfamily A member 5; test: Inhibition of human voltage-gated potassium channel subunit Kv1.5 expressed in Xenopus oocytes at 10 uM; assay type: cell-based; settings: Oocyte
Outline: as §1, with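 “Human Kv1.5 cRNA (0.2–0.5 ng) was injected into Xenopus oocytes kept at 18 °C. […] Compounds” for “Compounds”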

T1 sequence (P22460 whole entry): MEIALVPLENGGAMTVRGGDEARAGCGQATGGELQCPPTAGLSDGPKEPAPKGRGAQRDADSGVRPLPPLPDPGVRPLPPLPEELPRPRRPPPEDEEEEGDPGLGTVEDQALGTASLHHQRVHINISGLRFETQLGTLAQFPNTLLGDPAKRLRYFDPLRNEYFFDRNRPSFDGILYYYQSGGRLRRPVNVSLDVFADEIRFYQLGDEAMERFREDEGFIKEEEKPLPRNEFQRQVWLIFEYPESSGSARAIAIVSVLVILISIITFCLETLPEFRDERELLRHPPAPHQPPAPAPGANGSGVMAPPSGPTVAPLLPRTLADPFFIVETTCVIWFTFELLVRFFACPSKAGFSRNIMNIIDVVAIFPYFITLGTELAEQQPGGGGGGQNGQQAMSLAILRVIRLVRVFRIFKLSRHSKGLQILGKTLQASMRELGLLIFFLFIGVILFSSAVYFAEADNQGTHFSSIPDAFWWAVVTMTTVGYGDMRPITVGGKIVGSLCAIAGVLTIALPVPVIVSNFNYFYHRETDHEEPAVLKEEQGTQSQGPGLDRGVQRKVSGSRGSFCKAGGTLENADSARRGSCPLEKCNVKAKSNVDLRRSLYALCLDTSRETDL

Compound | IC50 [1] | other results
Cc1cccc(CNC(=O)OCc2ccccc2)c1-c1c(C)cccc1C(=O)NCCc1ccccn1 | 1700 nM | 
CN(C)CC(C)(C)CNC(=O)c1ccccc1-c1ccccc1CNC(=O)OCc1ccccc1 | 2200 nM | 
C[C@H](OC(=O)NCc1ccccc1-c1ccccc1C(=O)NCCc1ccccn1)c1ccccc1 |  | IC50 [2]: 500 nM; inhibition at 10 µM [3]: 11%
CC(C)CCNC(=O)c1ccncc1-c1ccccc1CNC(=O)OCc1ccccc1 | 12000 nM | 
Cc1cccc(CNC(=O)OCc2ccccc2)c1-c1c(C)cccc1C(=O)NCCC(C)C | 1000 nM and 1300 nM | 
CC(C)CCNC(=O)c1ccccc1-c1ccncc1CNC(=O)OCc1ccccc1 | 7000 nM | 
O=C(NC1CCCCC1)c1cccc2cccc(NS(=O)(=O)c3ccc(Cl)cc3)c12 | 9500 nM | 
O=C(NCc1ccccc1-c1ccccc1C(=O)NCCc1ccccn1)OCc1ccccc1 |  | IC50 [2]: 2300 nM; inhibition at 10 µM [3]: 7%
CC(C)CCOC(=O)c1ccccc1-c1ccccc1CNC(=O)OCc1ccccc1 |  | inhibition [4]: 8%
O=C(NCc1ccccc1-c1ccccc1C(=O)NCc1ccc(F)cc1F)OCc1ccccc1 | 1200 nM | 
CC(C)CCNC(=O)c1ccccc1-c1ccccc1CNCCc1ccccc1 | 4000 nM | 
C[C@@H](CC(=O)NCc1ccccc1-c1ccccc1C(=O)NCCc1ccccn1)c1ccccc1 | 1000 nM | 
CC(C)CCNC(=O)c1cccnc1-c1ccccc1CNC(=O)OCc1ccccc1 | 7800 nM | 
COc1ccc(S(=O)(=O)NC(=O)NCc2ccccc2-c2ccccc2C(=O)NCc2ccc(F)cc2F)cc1 |  | inhibition [4]: 7%

— ChEMBL document CHEMBL1145963, “Identification, synthesis, and activity of novel blockers of the voltage-gated potassium channel Kv1.5” (J Med Chem, 2003)
